Rows were chosen to be rich in hits. Some 3.7% of all compounds tested hit in one or more screens of this group.
NPY2 pot ag: human NPY-Y2 potentiation or agonism, primary screen; P49146; cells expressing NPY-Y2, potentiator/agonist read-out; activation, % at 3.6 µM; actives 0.45% (n = 220,000); in the data active = activation above about 27%;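 note: cells stimulated with NPY near EC25 plus isoproterenol at EC100; 0% = vehicle plus submaximal agonist and 100% = vehicle plus saturating agonist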
Target sequence (P49146 whole entry, looked up): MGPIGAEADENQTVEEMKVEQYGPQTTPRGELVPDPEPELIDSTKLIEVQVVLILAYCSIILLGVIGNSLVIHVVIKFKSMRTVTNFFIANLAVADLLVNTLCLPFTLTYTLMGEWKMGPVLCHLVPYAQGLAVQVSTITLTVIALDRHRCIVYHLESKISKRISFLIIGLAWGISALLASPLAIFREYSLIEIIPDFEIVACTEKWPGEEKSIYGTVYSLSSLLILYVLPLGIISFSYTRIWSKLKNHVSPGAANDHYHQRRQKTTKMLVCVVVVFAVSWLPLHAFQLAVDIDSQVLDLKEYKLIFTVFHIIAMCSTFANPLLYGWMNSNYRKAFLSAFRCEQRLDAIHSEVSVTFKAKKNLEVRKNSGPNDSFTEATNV
NPY Y1 blocker: NPY-Y1 (human) receptor antagonism; P25929; HEK293-CNG Y1 cells, membrane potential fluorescence; NPY at EC95, then isoproterenol; inhibition, % at 3.6 µM; actives 1% (n = 200,000); AID 1040;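 active = inhibition above the campaign mean inhibition of all tested compounds plus 3 SD, cut at about 20% in these data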;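 note: 0% = DMSO wells given NPY plus isoproterenol and 100% = isoproterenol alone without NPY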
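Material: HEK293 Y1/CNG channel cell line | Also added: NPY (25 nM), isoproterenol (1 µM), Ro 20-1724 (25 µM) | Compound: One concentration, 3.6 µM, in 0.4% DMSO | Schedule: 3 h dye uptake, 1 h room-temperature compound, 45 min post-isoproterenol | Signal: Membrane-potential fluorescent dye readout | Read-out: % inhibition of NPY effect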
Furin inhibitor: human furin inhibition | purified furin, fluorogenic substrate cleavage | actives 0.061% (n = 220,000) | inhibition, % at 20 µM or 30 µM | P09958; in the data active = inhibition above about 25%
NPY Y2 blocker: NPY-Y2 (human) receptor antagonism. P49146. actives 0.99% (n = 140,000). inhibition, % at 2.7 µM. NPY-Y2 expressing cells, antagonist mode. AID 793; in the data active = inhibition above about 17%;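 note: 0% = vehicle with agonist challenge and 100% = reference antagonist with challenge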
KCC2 mod: modulators of human KCC2 chloride dependent transport; KCC2 cells, thallium flux FluoZin-2 fluorescence; AID 1456; Q9H2X9; actives 2.2% (n = 190,000); B-score of Tl+ flux slope (higher = more flux/activation; lower = inhibition) at 10 µM;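 active = thallium flux slope and its plate-corrected score both differing from the plate sample mean at a set confidence after two filtering rounds, in either direction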;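 note: slope of fluorescence scaled to starting intensity during 10 to 20 s after thallium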
NPY1 pot ag: potentiates or activates human NPY-Y1 receptor; P25929; AID 1304; activation, % at 3.6 µM; NPY-Y1 expressing cells, potentiator/agonist activation; actives 0.37% (n = 220,000); in the data active = activation above about 33%, passing the limit was not always enough;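 note: cells stimulated with NPY at EC10 then isoproterenol at EC100; 0% = low agonist plus stimulus and 100% = saturating agonist plus stimulus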
NPY1 antag ctr: human NPY-Y1 antagonism in NPY-Y2 counter-screen | shares compounds with NPY Y2 blocker | cell-based NPY-Y1 antagonism counterscreen | inhibition, % at 3.6 µM | actives 19% (n = 710); in the data active = inhibition above about 20%;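 note: cells challenged with NPY then isoproterenol with cAMP sensed through a CNG channel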
NPY-Y2 ant conf: human NPY-Y2 antagonism, confirmation. AID 1257. inhibition, % at 2.8 µM. shares compounds with NPY Y2 blocker. HEK293 NPY-Y2 CNG channel, membrane potential fluorescence. actives 32% (n = 710);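 active = mean inhibition of triplicate wells above the hit cutoff set in the primary screen, cut at about 17% in these data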;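 note: 0% = DMSO with NPY challenge and 100% = BIIE0246 high control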
* marks the source's active call; other numbers are inactive results; i = inactive; / = no result shown.

SMILES	NPY2 pot ag	NPY Y1 blocker	Furin inhibitor	NPY Y2 blocker	KCC2 mod	NPY1 pot ag	NPY1 antag ctr	NPY-Y2 ant conf
CCOC(=O)CSc1ncc(OC)c(Sc2ccc(Cl)cc2)n1	-18.7	14.0	-17.0	21.3*	-0.507	-34.1	3.6	9.0
CCC(Sc1nc2cc(OC)c(OC)cc2c(=O)n1CCc1ccc(OC)c(OC)c1)C(=O)NCCOC (configuration not stated)	1.9	6.5	-23.8	/	0.00429	7.6	/	/
C/C(=N\OC(=O)c1ccc(OC(C)C)cc1)c1ccc(C)c(C)c1	0.7	13.0	-8.3	21.8*	0.714	-42.1	14.6	30.2*
O=C(Cc1cccc(C(F)(F)F)c1)NCC(c1ccco1)N1CCCCC1 (configuration not stated)	6.6	1.6	-33.2	/	-0.441	-0.9	/	/
COc1cccc(CN(c2ccc3c(c2)CCC3)S(=O)(=O)c2ccc(-n3cnnn3)c(OC)c2)c1	-0.5	-1.3	-22.1	-0.9	-0.433	-4.6	/	/
Cc1cccc(SCc2noc(C(=O)NCC3CCCO3)c2C(=O)O)c1 (configuration not stated)	-20.2	16.9	-22.7	10.5	0.262	-37.1	/	/
c1ccc(-c2csc(-n3cccn3)n2)cc1	1.8	-0.9	-22.5	/	0.237	5.3	/	/
C/C=C/Cn1c(SCc2ccc(C)cc2)nc2c1c(=O)[nH]c(=O)n2C	-15.5	8.4	-21.7	26.3*	/	-7.8	22.5*	42.4*
Cc1ccc(C(=O)NC(=S)NCc2cccnc2)cc1C	-4.9	-1.4	-19.6	/	0.338	15.6	/	/
Cc1cccc(-c2nnc(SCc3ccc(C#N)cc3)n2Cc2ccco2)c1	-5.3	14.3	-4.8	20.2*	-2.22	-2.6	9.4	4.7
Cn1c(=O)[nH]c(=O)c2c1nc(N1CCC(Cc3ccccc3)CC1)n2Cc1ccccc1	7.1	1.0	-13.3	0.9	-0.337	-9.6	/	/
OC[C@H]1O[C@@H](n2cnc3c(Nc4ccccc4)ncnc32)[C@H](O)[C@@H]1O	-20.2	14.3	-14.5	22.4*	0.0965	-72.4	10.9	48.5*
COc1cccc(/C=C/C(=O)OCC(=O)NCCc2ccccc2)c1	-17.3	11.0	-23.3	/	-1.19	-30.9	/	/
CCn1nc(NS(=O)(=O)c2ccccc2)c2cc3cccc(C)c3nc21	2.4	2.9	-15.4	7.2	-1.56	-39.9	/	/
CCCNC(=O)COC(=O)/C=C/c1ccc2c(c1)OCO2	-12.2	8.6	-11.7	23.6*	0.172	-14.9	11.1	7.3
CCN=C1S/C(=C\c2cc(OCC)c(O)cc2Br)C(=O)N1CC	7.2	14.9	-8.6	26.7*	0.471	-27.9	24.8*	43.3*
CCCn1c(N)c(C(=O)COC(=O)c2c(C)noc2C)c(=O)n(C)c1=O	16.9	3.0	-2.2	-3.3	-0.871	-53.0	/	/
COc1ccc(C(=O)NC(=S)NNC(=O)c2cnccn2)cc1	-1.7	2.8	-20.9	2.8	0.981	-0.9	/	/
CCCCSc1nnc(-c2ccc(C)cc2)c2ccccc12	2.3	7.0	12.3	17.7*	0.728	7.9	8.8	12.9
COc1ccc(CC2(CO)CCN(Cc3ccncc3)CC2)cc1	1.3	0.5	-18.5	/	0.523	-23.5	/	/
C=CCOc1ccc(Br)cc1CNC(C)(C)C	14.5	1.4	-36.3	/	-0.0156	24.3	/	/
CN1CCN(c2ccccc2NC(=O)c2ccc(-c3ccc(Cl)cc3Cl)o2)CC1	-9.4	8.3	-17.5	17.2*	0.559	-66.2	11.7	24.7*
COc1ccccc1OCc1nc(C#N)c(N2CC(C)CC(C)C2)o1 (configuration not stated)	-3.2	15.4	-8.5	17.9*	-3.23	-36.6	9.5	6.2
CCOc1ccc(OCCSc2nnnn2C2CCCCC2)cc1	-21.9	18.8	-14.5	17.4*	/	-20.8	9.3	14.1
O=C(CCCC(=O)N1CCN(c2ccccc2F)CC1)N1CCN(c2ccccc2F)CC1	-9.1	18.7	-17.0	8.5	/	-54.9	/	/
SMILES	NPY2 pot ag	NPY Y1 blocker	Furin inhibitor	NPY Y2 blocker	KCC2 mod	NPY1 pot ag	NPY1 antag ctr	NPY-Y2 ant conf
CCN(CC)S(=O)(=O)c1cccc(-c2n[nH]c(=S)n2/N=C/c2ccc(OC)cc2)c1	8.2	8.0	-31.2	5.7	1.25	-7.6	/	/
CN(C)CCNC(=S)Nc1ccc(F)c(F)c1F	18.0	3.5	-20.5	/	0.781	-4.1	/	/
O=C1CSC(c2nn(-c3ccccc3)cc2-c2cc3ccccc3oc2=O)N1Cc1ccco1 (configuration not stated)	-19.7	7.4	-32.5	18.1*	-1.35	-39.0	2.0	6.5
COc1ccc(/C=C/C(=O)NC(CCSC)C(=O)O)cc1 (configuration not stated)	-13.5	0.5	-19.1	/	0.758	-12.6	/	/
O=C(Cn1cnc2ccccc2c1=O)Nc1ccc(N2CCOCC2)cc1	6.5	2.4	-28.8	/	0.817	7.6	/	/
c1ccc(CN2C3=NCCN3c3ccccc32)cc1	-1.7	3.5	-21.8	3.4	0.00538	-18.5	/	/
Cc1cc([N+](=O)[O-])nn1CC(=O)NCc1nc2ccccc2[nH]1	-6.4	-1.5	-15.1	/	-0.0494	-3.8	/	/
CC(C)NC(=O)CSc1nncn1-c1ccccc1	2.6	0.6	-20.1	18.2*	0.516	5.2	0.1	1.0
COc1ccc(Cc2nc(C(=O)Nc3ccccc3)cs2)cc1	-11.8	14.5	-10.1	18.3*	-2.2	-17.9	7.5	8.6
CCOc1ccc(N(CC(=O)NC2CCCC(C)C2C)S(=O)(=O)c2c(C)noc2C)cc1 (configuration not stated)	14.0	7.3	-32.9	19.7*	0.647	-7.3	3.7	5.7
CC1CCCCC1NC(=O)c1ccc(S(=O)(=O)NCc2ccco2)cc1 (configuration not stated)	2.9	9.4	-14.1	17.2*	0.0381	-17.4	9.2	9.0
Cc1ccnc(NS(=O)(=O)c2ccc(NC(=O)c3ccc(S(=O)(=O)N4CCCC4)cc3)cc2)n1	-4.8	0.9	-40.2	/	0.768	3.9	/	/
Cc1ccc(C(=O)N2CCN(S(=O)(=O)c3ccc(C)c([N+](=O)[O-])c3)C2)cc1	2.9	0.8	-27.9	/	0.899	15.7	/	/
CC12CCCCC1N(O)C(=O)C(=O)N2O (configuration not stated)	3.7	4.6	-19.2	-0.8	0.0455	3.4	/	/
CCCSc1cc(=O)n(-c2ccccc2)nc1C(=O)OCC	6.9	2.7	-17.5	18.9*	-0.73	-8.1	1.9	1.4
O=Nc1ccc(NOC(=O)c2ccccc2)cc1	5.0	4.3	-11.9	-0.2	1.12	3.8	/	/
Cc1cccc(OCCCOc2cccc3cccnc23)c1C	-20.6	9.7	-7.0	21.0*	/	-11.2	6.7	10.3
CC1(C)C2CC=C(/C=N/NC(=S)Nc3cccnc3)C1C2 (configuration not stated)	-2.4	1.7	-15.0	/	1.31	15.2	/	/
CC1(C)C(=O)OC(c2cccs2)C(C)(C)C1=O (configuration not stated)	-0.2	-4.7	-39.3	0.5	-0.0545	-12.1	/	/
Cc1cccc(C(=O)Nc2nnc(-c3ccco3)o2)c1	9.3	6.2	-1.7	0.9	4.65	11.2	/	/
CC(=O)c1cccc(NC(=O)CN2C(=S)NC(C)(C)CC2C)c1 (configuration not stated)	-10.3	1.5	-30.1	/	-0.467	-0.9	/	/
